# Laboratory results taken from ChEMBL document CHEMBL1125428, “Development of 2,3-dihydro-6-(3-phenoxypropyl)-2-(2-phenylethyl)-5-benzofuranol (L-670,630) as a potent and orally active inhibitor of 5-lipoxygenase” (J Med Chem, 1992).
# Columns and labels:
# Rattus norvegicus [1] = assay: Total radioactivity in tissues of male sd rats dosed orally with H-labeled compound at 21 mg/kg after 4 hr in lung; type: functional; conditions: route oral
# How it was run: (§1)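 Male Sprague-Dawley rats received ³H-labelled drug (phenoxy ring, 3.96 μCi/mg) in PEG-400 by gavage at 21 mg/kg. Animals were killed at 5, 15, 30 min and at 1, 2, 4, 24 and 48 h. Homogenates were pooled per group, and total radioactivity was measured as the mean of duplicate combustions, in μg equiv/g. Two or three rats were used per point, except one rat at 24 and 48 h.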
# Rattus norvegicus [2] = assay: Percentage inhibition against antigen induced dyspnea in hyperactive inbred rat at a dose of 0.05 mg/kg; type: functional
# How it was run: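 Inbred hyperreactive rats, six per group, dosed po 2 h before aerosol ovalbumin challenge, with drug suspension or vehicle (0.4% Methocel/0.5% Tween 80, 10 mL/kg). Methysergide 3 mg/kg iv given 5 min before antigen. Dyspnea duration recorded by pneumotachograph. % inhibition of duration is relative to vehicle controls. Student's t test used; ED50 from linear regression.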
# Rattus norvegicus [3] = assay: Total radioactivity in tissues of male sd rats dosed intravenously with H-labeled compound at 21 mg/kg after 1 hr in plasma; type: functional; conditions: route intravenous
# Rattus norvegicus [4] = assay: Total radioactivity in tissues of male sd rats dosed orally with H-labeled compound at 21 mg/kg after 5 min in lung; type: functional; conditions: route oral; how it was run: as §1
# Rattus norvegicus [5] = species: Rattus norvegicus; assay: Percentage inhibition against antigen induced dyspnea in hyperactive inbred rat at a dose of […]; type: functional; conditions: dose 0.15 mg/kg
# Canis familiaris = species: Canis familiaris; assay: Effect on methemoglobin formation in canine venous blood containing heparin; type: functional, Canis lupus familiaris
# Rattus norvegicus [6] = assay: Total radioactivity in tissues of male sd rats dosed intravenously with H-labeled compound at 21 mg/kg after 1 hr in lung; type: functional; conditions: route intravenous
# How it was run: (§2)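 Male Sprague-Dawley rats given ³H compound iv via femoral vein in PEG-400, 21 mg/kg, 3.96 μCi/mg. Killed at 2, 10, 30 min, 1, 2 and 4 h. Total radioactivity measured by combustion of composited tissue homogenates, in duplicate. Two or three rats per time point, one at 10 and 30 min.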
# Rattus norvegicus [7] = assay: % compound was determined by the amount of radioactivity elute with H-labeled at 21 mg/kg after 5 min using RP-HPLC. at a dose of 380 ug/g in lung of male sd rat.; type: functional
# Rattus norvegicus [8] = assay: Total radioactivity in tissues of male sd rats dosed intravenously with H-labeled compound at 21 mg/kg after 2 min in kidney; type: functional; conditions: route intravenous; how it was run: as §2
# Rattus norvegicus [9] = assay: Total radioactivity in tissues of male sd rats dosed intravenously with H-labeled compound at 21 mg/kg after 30 min in kidney; type: functional; conditions: route intravenous; how it was run: as §2
# Rattus norvegicus [10] = assay: Total radioactivity in tissues of male sd rats dosed orally with H-labeled compound at 21 mg/kg after 24 hr r in kidney; type: functional; conditions: route oral; how it was run: as §1
# Rattus norvegicus [11] = assay: Total radioactivity in tissues of male sd rats dosed orally with H-labeled compound at 21 mg/kg after 30 min in liver; type: functional; conditions: route oral; how it was run: as §1
# Rattus norvegicus [12] = assay: Total radioactivity in tissues of male sd rats dosed intravenously with H-labeled compound at 21 mg/kg after 30 min in liver; type: functional; conditions: route intravenous; how it was run: as §2
# Rattus norvegicus [13] = assay: Total radioactivity in tissues of male sd rats dosed intravenously with H-labeled compound at 21 mg/kg after 2 hr in lung; type: functional; conditions: route intravenous; how it was run: as §2
# Rattus norvegicus [14] = assay: Total radioactivity in tissues of male sd rats dosed intravenously with H-labeled compound at 21 mg/kg after 10 min in plasma; type: functional; conditions: route intravenous
# Rattus norvegicus [15] = assay: Total radioactivity in tissues of male sd rats dosed intravenously with H-labeled compound at 21 mg/kg after 10 min in lung; type: functional; conditions: route intravenous; how it was run: as §2
# Rattus norvegicus [16] = assay: Total radioactivity in tissues of male sd rats dosed orally with H-labeled compound at 21 mg/kg after 48 hr in plasma; type: functional; conditions: route oral; how it was run: as §1
# Rattus norvegicus [17] = assay: Total radioactivity in tissues of male sd rats dosed orally with H-labeled compound at 21 mg/kg after 5 min in plasma; type: functional; conditions: route oral; how it was run: as §1
# [18] = biological target: Arachidonate 5-lipoxygenase (Homo sapiens); assay: Inhibitory activity of LTB4 production in human PMN
# Rattus norvegicus [19] = species: Rattus norvegicus; assay: Effective dose against antigen induced dyspnea in hyperactive inbred rat at a dose of […]; type: functional
# Rattus norvegicus [20] = assay: Total radioactivity in tissues of male sd rats dosed orally with H-labeled compound at 21 mg/kg after 48 hr in lung; type: functional; conditions: route oral; how it was run: as §1
# Rattus norvegicus [21] = assay: Total radioactivity in tissues of male sd rats dosed intravenously with H-labeled compound at 21 mg/kg after 4 hr in kidney; type: functional; conditions: route intravenous; how it was run: as §2
# [22] = Measure of AUCpo/AUCiv x 100% of the parent compound before (free) and after (total) beta-glucuronidase treatment; total 54%; type: ADME, organism-based; conditions: in vivo, po; read-out: Bioavailabiility
# Rattus norvegicus [23] = assay: Total radioactivity in tissues of male sd rats dosed intravenously with H-labeled compound at 21 mg/kg after 2 min in plasma; type: functional; conditions: route intravenous
# Rattus norvegicus [24] = assay: Total radioactivity in tissues of male sd rats dosed orally with H-labeled compound at 21 mg/kg after 15 min in liver; type: functional; conditions: route oral; how it was run: as §1
# Rattus norvegicus [25] = assay: Total radioactivity in tissues of male sd rats dosed intravenously with H-labeled compound at 21 mg/kg after 2 hr in kidney; type: functional; conditions: route intravenous; how it was run: as §2
# Rattus norvegicus [26] = assay: Total radioactivity in tissues of male sd rats dosed intravenously with H-labeled compound at 21 mg/kg after 2 min in liver; type: functional; conditions: route intravenous; how it was run: as §2
# Rattus norvegicus [27] = assay: Total radioactivity in tissues of male sd rats dosed intravenously with H-labeled compound at 21 mg/kg after 1 hr in kidney; type: functional; conditions: route intravenous; how it was run: as §2
# Rattus norvegicus [28] = assay: Total radioactivity in tissues of male sd rats dosed intravenously with H-labeled compound at 21 mg/kg after 4 hr in plasma; type: functional; conditions: route intravenous
# How it was run: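 ³H label in the phenoxy ring, dissolved in PEG-400, specific activity 3.96 μCi/mg, given iv via femoral vein at 21 mg/kg to male Sprague-Dawley rats. Animals were killed at 2, 10, 30 min, 1, 2 and 4 h. Tissues from each group were pooled and homogenized, and total radioactivity was measured by combustion, averaged over duplicate combustions. Results are expressed as μg equiv/g. Two or three rats were used per time point.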
compound,measurement,setting,value
Oc1cc2c(cc1CCCOc1ccccc1)OC(CCc1ccccc1)C2 (centres undefined),Total radioactivity,Rattus norvegicus [1],1.74 ug equiv g-1
same,inhibition in vivo at 0.05 mg/kg,Rattus norvegicus [2],50%
same,Total radioactivity,Rattus norvegicus [3],3.34 ug equiv g-1
same,Total radioactivity,Rattus norvegicus [4],473.13 ug equiv g-1
same,inhibition in vivo at […],Rattus norvegicus [5],55%
same,Formation,Canis familiaris,4%
same,Total radioactivity,Rattus norvegicus [6],40.77 ug equiv g-1
same,Activity,Rattus norvegicus [7],80.4%
same,Total radioactivity,Rattus norvegicus [8],51.19 ug equiv g-1
same,Total radioactivity,Rattus norvegicus [9],22.75 ug equiv g-1
same,Total radioactivity,Rattus norvegicus [10],0.15 ug equiv g-1
same,Total radioactivity,Rattus norvegicus [11],3.92 ug equiv g-1
same,Total radioactivity,Rattus norvegicus [12],41.11 ug equiv g-1
same,Total radioactivity,Rattus norvegicus [13],1.6 ug equiv g-1
same,Total radioactivity,Rattus norvegicus [14],9.65 ug equiv g-1
same,Total radioactivity,Rattus norvegicus [15],75.08 ug equiv g-1
same,Total radioactivity,Rattus norvegicus [16],0.82 ug equiv g-1
same,Total radioactivity,Rattus norvegicus [17],7.74 ug equiv g-1
same,IC50,[18],6 nM
same,ED50 at […],Rattus norvegicus [19],0.06 mg/kg
same,Total radioactivity,Rattus norvegicus [20],0.09 ug equiv g-1
same,Total radioactivity,Rattus norvegicus [21],2.82 ug equiv g-1
same,bioavailability,[22],5%
same,Total radioactivity,Rattus norvegicus [23],10.34 ug equiv g-1
same,Total radioactivity,Rattus norvegicus [24],7.82 ug equiv g-1
same,Total radioactivity,Rattus norvegicus [25],1.24 ug equiv g-1
same,Total radioactivity,Rattus norvegicus [26],142.77 ug equiv g-1
same,Total radioactivity,Rattus norvegicus [27],11.78 ug equiv g-1
same,Total radioactivity,Rattus norvegicus [28],1.18 ug equiv g-1
